# Source: ChEMBL document CHEMBL4014335, “Activation of Phenyl 4-(2-Oxo-3-alkylimidazolidin-1-yl)benzenesulfonates Prodrugs by CYP1A1 as New Antimitotics Targeting Breast Cancer Cells” (J Med Chem, 2017)
# Active and inactive are the calls of the source. The rule behind the calls is not given here.
# Tests used:
# Homo sapiens = species on record: Homo sapiens; experiment: Destabilization of microtubule network in human MCF7 cells at 8 nM after 24 hrs by fluorescence microscopic analysis; assay type: cell-based
# MDA-MB-231 [1] = experiment: Cell cycle arrest in human MDA-MB-231 cells assessed as accumulation at subG1 phase at 8 nM after 24 hrs by DAPI-staining based FACS analysis (reference value: 4.1%); assay type: functional
# MDA-MB-231 [2] = experiment: Cell cycle arrest in human MDA-MB-231 cells assessed as accumulation at G0/G1 phase at 8 nM after 24 hrs by DAPI-staining based FACS analysis (reference value: 70.7%); assay type: functional
# MDA-MB-231 [3] = experiment: Cell cycle arrest in human MDA-MB-231 cells assessed as accumulation at S phase at 8 nM after 24 hrs by DAPI-staining based FACS analysis (reference value: 9.7%); assay type: functional
# MDA-MB-231 [4] = experiment: Cell cycle arrest in human MDA-MB-231 cells assessed as accumulation at G2/M phase at 8 nM after 24 hrs by DAPI-staining based FACS analysis (reference value: 15.5%); assay type: functional
# HT-29 = experiment: Antiproliferative activity against human HT-29 cells after 48 hrs by SRB assay; assay type: functional, cell-based; details: HT-29, 48 h
# Procedure, shortened: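 SRB assay run as in the NCI screen with slight modifications. Seeding: HT-29 5.0 x 10^3, M21 3.5 x 10^3, MCF7 7.5 x 10^3 cells; cells preincubated 24 h. Drug in DMSO added at 0.75 to 1.0 x 10^5 nM for 48 h. TCA fixation, sulforhodamine B staining, absorbance 530-565 nm. At least two experiments in triplicate; runs accepted only when relative SD < 10%.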
# MDA-MB-468 [5] = experiment: Cell cycle arrest in human MDA-MB-468 cells assessed as accumulation at subG1 phase at 50 nM after 24 hrs by DAPI-staining based FACS analysis (reference value: 0.2%); assay type: functional
# MDA-MB-468 [6] = experiment: Cytotoxicity against human MDA-MB-468 cells after 72 hrs in presence of CYP inhibitor mefipristone by SRB assay; assay type: functional, cell-based
# Procedure, shortened: (§1)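 MDA-MB-468 cells co-incubated for 72 h with drug plus a subtoxic concentration of a CYP inhibitor. Viability read by SRB assay: TCA fixation, sulforhodamine B staining, absorbance at 530-565 nm.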
# MDA-MB-468 [7] = experiment: Cytotoxicity against human MDA-MB-468 cells after 72 hrs in presence of CYP1A1 inhibitor tacrine by SRB assay; assay type: functional, cell-based
# Procedure, shortened: (§2)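 MDA-MB-468 cells (5.0 x 10^3/well) seeded and incubated 24 h. Drug freshly dissolved in DMSO, given at 0.75 to 1.0 x 10^5 nM, together with subtoxic CYP inhibitor, for 72 h. Cells fixed with cold 10% TCA and stained with 0.1% sulforhodamine B. Bound dye taken up in 10 mM Tris, absorbance read at 530-565 nm. At least two experiments, triplicate cultures.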
# MDA-MB-231 [8] = experiment: Cell cycle arrest in human MDA-MB-231 cells assessed as accumulation at S phase at 50 nM after 24 hrs by DAPI-staining based FACS analysis (reference value: 9.7%); assay type: functional
# Cytochrome P450 1A2 = biological target: T1, Cytochrome P450 1A2 (Homo sapiens, UniProt P05177); experiment: Prodrug activation assessed as human supersomes CYP1A2-mediated 3,4,5-trimethoxyphenyl 4-(2-oxoimidazolidin-1-yl)benzenesulfonate formation after 4 hrs by HPLC-MS analysis; assay type: ADME; details: recombinant enzyme
# T1 sequence (P05177 whole entry): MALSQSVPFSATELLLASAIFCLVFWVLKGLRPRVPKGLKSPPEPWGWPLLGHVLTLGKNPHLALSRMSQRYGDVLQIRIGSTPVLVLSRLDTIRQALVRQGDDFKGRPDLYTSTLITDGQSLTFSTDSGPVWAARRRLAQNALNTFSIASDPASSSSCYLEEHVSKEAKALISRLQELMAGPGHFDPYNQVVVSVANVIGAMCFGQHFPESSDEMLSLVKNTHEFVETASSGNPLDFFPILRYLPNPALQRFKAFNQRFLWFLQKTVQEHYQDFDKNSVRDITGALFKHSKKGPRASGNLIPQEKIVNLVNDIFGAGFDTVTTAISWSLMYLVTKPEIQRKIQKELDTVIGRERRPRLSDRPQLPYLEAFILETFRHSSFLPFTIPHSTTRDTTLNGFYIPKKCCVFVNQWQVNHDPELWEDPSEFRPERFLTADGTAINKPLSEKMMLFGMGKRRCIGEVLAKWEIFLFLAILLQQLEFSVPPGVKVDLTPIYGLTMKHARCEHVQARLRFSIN
# MCF7 [9] = experiment: Cell cycle arrest in human MCF7 cells assessed as accumulation at S phase at 50 nM after 24 hrs by DAPI-staining based FACS analysis (reference value: 10.6%); assay type: functional
# MDA-MB-468 [10] = experiment: Cytotoxicity against human MDA-MB-468 cells after 72 hrs in presence of CYP1A1 inhibitor resveratrol by SRB assay; assay type: functional, cell-based; procedure, shortened: as §2
# MDA-MB-468 [11] = experiment: Cytotoxicity against human MDA-MB-468 cells after 72 hrs in presence of CYP1A1 inhibitor alpha-naphthoflavone by SRB assay; assay type: functional, cell-based; procedure, shortened: as §1
# Cytochrome P450 3A4 = Cytochrome P450 3A4 (Homo sapiens, UniProt P08684); experiment: Prodrug activation assessed as human supersomes CYP3A4-mediated 3,4,5-trimethoxyphenyl 4-(2-oxoimidazolidin-1-yl)benzenesulfonate formation after 4 hrs by HPLC-MS analysis; assay type: ADME; details: recombinant enzyme
# Sequence of Cytochrome P450 3A4 (P08684 whole entry): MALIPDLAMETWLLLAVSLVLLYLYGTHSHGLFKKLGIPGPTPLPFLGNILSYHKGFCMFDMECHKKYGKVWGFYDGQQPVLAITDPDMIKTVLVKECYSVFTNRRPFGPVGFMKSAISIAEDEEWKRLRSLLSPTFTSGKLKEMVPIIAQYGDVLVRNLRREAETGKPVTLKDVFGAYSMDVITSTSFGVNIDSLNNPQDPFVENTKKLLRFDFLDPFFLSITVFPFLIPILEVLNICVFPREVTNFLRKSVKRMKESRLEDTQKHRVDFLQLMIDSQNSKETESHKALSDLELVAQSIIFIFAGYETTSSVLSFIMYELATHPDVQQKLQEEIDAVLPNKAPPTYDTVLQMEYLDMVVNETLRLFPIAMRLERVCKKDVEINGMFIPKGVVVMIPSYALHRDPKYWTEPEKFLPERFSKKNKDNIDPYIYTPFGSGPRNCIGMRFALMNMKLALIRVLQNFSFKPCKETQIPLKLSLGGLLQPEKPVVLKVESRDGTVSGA
# MDA-MB-468 [12] = experiment: Cytotoxicity against human MDA-MB-468 cells after 72 hrs in presence of CYP1A1 inhibitor quercetin by SRB assay; assay type: functional, cell-based; procedure, shortened: as §2
# [13] = Selectivity ratio of IC50 for human M21 cells to IC50 for human MCF7 cells; assay type: functional
# Procedure, shortened: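 Ratio is IC50 in reference line over IC50 in sensitive line. […] Cells in DMEM with 5% calf serum at 37 °C. At least two experiments, triplicate cultures; assay accepted when relative SD < 10%.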
# MDA-MB-468 [14] = experiment: Cytotoxicity against human MDA-MB-468 cells after 72 hrs in presence of CYP inhibitor aniline by SRB assay; assay type: functional, cell-based; procedure, shortened: as §1
# MDA-MB-468 [15] = experiment: Cell cycle arrest in human MDA-MB-468 cells assessed as accumulation at S phase at 50 nM after 24 hrs by DAPI-staining based FACS analysis (reference value: 17%); assay type: functional
# MCF7 [16] = experiment: Cell cycle arrest in human MCF7 cells assessed as accumulation at G2/M phase at 50 nM after 24 hrs by DAPI-staining based FACS analysis (reference value: 22.3%); assay type: functional
# MDA-MB-468 [17] = experiment: Cytotoxicity against human MDA-MB-468 cells after 72 hrs in presence of CYP1A1 inhibitor ketoconazole by SRB assay; assay type: functional, cell-based; procedure, shortened: as §2
# MDA-MB-468 [18] = experiment: Cytotoxicity against human MDA-MB-468 cells after 72 hrs in presence of CYP1A1 inhibitor capsaicin by SRB assay; assay type: functional, cell-based; procedure, shortened: as §1
# [19] = Stability in human liver microsomes assessed as compound remaining after 60 mins by HPLC-MS analysis
# CYP1A1 mRNA = experiment: Upregulation of CYP1A1 mRNA expression in human MCF7 cells at 10 nM after 18 hrs by quantitative PCR analysis relative to control; assay type: ADME, cell-based; details: read-out: FC
# Procedure, shortened: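 MCF7 cells exposed to 10 nM drug for 18 and 24 h. RNA extracted with TriReagent, reverse-transcribed with M-MuLV, random hexamers and oligo(dT). 4 ng cDNA run in quadruplicate with SYBR Green, 40 cycles at 95 °C/60 °C. Relative expression by the 2^-ΔΔCt method, normalized to ACTB and B2M.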
structure (smiles),measurement,setting,value
COc1cc(OS(=O)(=O)c2ccc(N3CCNC3=O)cc2)cc(OC)c1OC,Activity,Homo sapiens,Active
same,Activity,MDA-MB-231 [1],6.9%
same,Activity,MDA-MB-231 [2],7.3%
same,Activity,MDA-MB-231 [3],8.9%
same,Activity,MDA-MB-231 [4],76.6%
CCCCN1CCN(c2ccc(S(=O)(=O)Oc3cc(OC)c(OC)c(OC)c3)cc2)C1=O,IC50,HT-29,3.6 µM
same,Activity,MDA-MB-468 [5],1.3%
same,Activity,MDA-MB-468 [6],Active
same,Activity,MDA-MB-468 [7],inactive
same,Activity,MDA-MB-231 [8],9.2%
same,Drug metabolism,Cytochrome P450 1A2,Metabolite_Notdetected
same,Activity,MCF7 [9],1.8%
same,Activity,MDA-MB-468 [10],inactive
same,Activity,MDA-MB-468 [11],inactive
same,Drug metabolism,Cytochrome P450 3A4,Metabolite_Notdetected
same,Activity,MDA-MB-468 [12],inactive
same,Ratio IC50,[13],380
same,Activity,MDA-MB-468 [14],Active
same,Activity,MDA-MB-468 [15],15%
same,Activity,MCF7 [16],90.2%
same,Activity,MDA-MB-468 [17],inactive
same,Activity,MDA-MB-468 [18],inactive
same,remaining at 1 h,[19],25%
same,"fold induction at 18 h, 0.01 µM",CYP1A1 mRNA,2
